UBC13 inh = inhibitors of human UBC13 polyubiquitin chain formation; P61088; TR-FRET; inhibition, % at 20 µM; 330,000 compounds, 0.47% hits; AID 485273; in the data active = inhibition above about 45%, passing the limit was not always enough
ANO1 block = inhibitors of mouse TMEM16A calcium-activated chloride channel. 310,000 compounds, 1.2% hits. normalized B-score (activity score, 25-100; higher = stronger inhibition) at 10 µM. HEK293 TMEM16A/YFP iodide influx fluorescence, ionomycin;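 active = ratio plate-corrected score three or more library SD toward inhibition, starting fluorescence score within five deviations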;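 also: score derived from kinetic fluorescence span divided by baseline fluorescence per well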
Target sequence (Q8BHY3 whole entry, looked up): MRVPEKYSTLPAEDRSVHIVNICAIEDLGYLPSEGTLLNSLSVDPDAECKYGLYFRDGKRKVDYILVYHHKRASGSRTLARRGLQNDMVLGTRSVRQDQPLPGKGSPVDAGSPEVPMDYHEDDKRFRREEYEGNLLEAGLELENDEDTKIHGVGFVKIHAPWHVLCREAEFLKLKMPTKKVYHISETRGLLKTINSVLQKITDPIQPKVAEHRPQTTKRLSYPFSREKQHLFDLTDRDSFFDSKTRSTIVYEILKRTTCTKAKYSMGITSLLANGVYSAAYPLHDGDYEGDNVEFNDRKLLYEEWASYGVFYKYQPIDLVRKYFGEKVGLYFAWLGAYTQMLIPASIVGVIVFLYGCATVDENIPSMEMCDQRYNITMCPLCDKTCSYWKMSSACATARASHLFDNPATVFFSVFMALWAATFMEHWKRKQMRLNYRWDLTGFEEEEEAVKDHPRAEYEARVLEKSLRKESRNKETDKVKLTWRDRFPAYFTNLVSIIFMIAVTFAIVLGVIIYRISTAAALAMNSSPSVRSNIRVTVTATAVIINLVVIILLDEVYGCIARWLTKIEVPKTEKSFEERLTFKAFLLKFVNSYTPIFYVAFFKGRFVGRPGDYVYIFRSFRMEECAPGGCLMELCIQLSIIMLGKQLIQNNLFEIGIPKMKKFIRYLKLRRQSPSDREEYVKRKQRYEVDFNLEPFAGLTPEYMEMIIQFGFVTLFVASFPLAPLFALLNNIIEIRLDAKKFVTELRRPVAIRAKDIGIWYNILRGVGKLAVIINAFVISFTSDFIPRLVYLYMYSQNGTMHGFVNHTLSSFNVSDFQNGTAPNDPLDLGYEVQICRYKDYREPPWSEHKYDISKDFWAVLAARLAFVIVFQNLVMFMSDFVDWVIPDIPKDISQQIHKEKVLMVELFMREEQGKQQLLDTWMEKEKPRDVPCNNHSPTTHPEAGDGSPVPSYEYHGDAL
FID counter = counter-screen for HCV NS3 helicase inhibitors: DNA intercalator displacement | 290,000 compounds, 0.17% hits | inhibition, % at 7.9 µM | DNA fluorescent intercalator displacement, fluorescence; in the data active = inhibition above about 37%;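 also: higher means more ethidium bromide displaced from hairpin DNA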
TMEM16A act = activators or potentiators of mouse TMEM16A chloride channel. HEK293 TMEM16A/YFP-H148Q/I152L, iodide quench fluorescence; stronger effect = lower value. 340,000 compounds, 0.3% hits. AID 623877. B-score at 10 µM;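 active = fluorescence-ratio B-score plate-corrected deviation score at least 3 library SD below zero, with starting fluorescence score within 5 deviations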;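 also: channel opened by trigger with iodide after compound preincubation; score built on the fluorescence ratio of max minus min over baseline; more negative score means more quench and so TMEM16A activation or potentiation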
Apaf-1 inh = inhibitors of human Apaf-1 apoptosome | 330,000 compounds, 0.71% hits | AID 489030 | inhibition, % at 20 µM | reconstituted apoptosome caspase-3 activity, DEVD-Rh110 fluorescence; active = inhibition of at least 40% at 20 µM
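System: reconstituted apoptosome with Apaf-1, cytochrome c, caspase-9, procaspase-3, dATP; Signal: Rh110 fluorescence intensity; Schedule: 30 min compound preincubation, 50 min activation, room temperature; Reagent: cytochrome c trigger plus (Z-DEVD)2-Rh110 caspase-3 substrate.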
Casp3 UBC13 ctr = counter-screen for UBC13 inhibitors: human caspase-3 inhibition; shares compounds with UBC13 inh; Recombinant caspase-3, Caspase-Glo 3/7 luminescence, 60 min; inhibition, % at 20 µM; 1,400 compounds, 4% hits; AID 488856;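 active = mean inhibition across replicates above about 26%, limit read from the data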
UBC13 conf = confirmation of human UBC13 polyubiquitin inhibitors; shares compounds with UBC13 inh; inhibition, % at 10 µM; UBC13 polyubiquitination, TR-FRET, biochemical; 1,400 compounds, 68% hits; AID 488859; in the data active = inhibition above about 45%
Each line names hits and unclear results; the compound was inactive in the other large screens (follow-up assays come after a bar, where shown). Hits are enriched below; roughly 2.4% of the tested compounds scored in any of these assays.

CCN(CC)CCNC(=O)c1cc2c(=O)n(C)c3ccccc3c2s1	UBC13 inh 55 | Casp3 UBC13 ctr inactive | UBC13 conf 62
CN1N=C(C(F)(F)F)CC1=O	none
CCOc1ccc(Cl)cc1/C=N/NC(N)=O	UBC13 inh 50 | Casp3 UBC13 ctr inactive | UBC13 conf 53
Cc1sc2nc(C(C)Nc3ccccc3N3CCOCC3)[nH]c(=O)c2c1C (configuration not stated)	UBC13 inh 74 | Casp3 UBC13 ctr inactive | UBC13 conf 87
Cc1ccc(S(=O)(=O)NNC(=O)C(=O)NNc2ccccn2)cc1	UBC13 inh 69 | Casp3 UBC13 ctr inactive | UBC13 conf 81
CSCCC(NC(=O)c1ccccc1Br)C(=O)NNC(=O)c1csc(N2CCOCC2)n1 (configuration not stated)	UBC13 inh 50 (no result: FID counter) | Casp3 UBC13 ctr inactive | UBC13 conf 52
COc1ccc2nc(C)cc(N/N=C/c3cccc(OC)c3O)c2c1	UBC13 inh 58 | Casp3 UBC13 ctr inactive | UBC13 conf 111
CN1CCN(C(=O)c2ccc3c(c2)N(Cc2ccc(F)cc2)C(=O)c2ccccc2S3=O)CC1 (configuration not stated)	none
O=S(=O)(Nc1nc2ccccc2[nH]1)c1ccc(Cl)cc1	UBC13 inh 51.9 | Casp3 UBC13 ctr inactive | UBC13 conf 49.1
COc1ccc(-c2csc(NC(C)c3nc4cc(C(=O)NCCCO)ccc4n3Cc3ccc(C)cc3)n2)cc1 (configuration not stated)	UBC13 inh 53 (no result: FID counter) | Casp3 UBC13 ctr inactive | UBC13 conf inactive
CC(C)C(=O)Nc1ccc2nn(-c3ccccc3)nc2c1	UBC13 inh 48 | Casp3 UBC13 ctr 49 | UBC13 conf inactive
O=C(CN1CCN(c2ncc(C(F)(F)F)cc2Cl)CC1)N1CCN(c2ncc(C(F)(F)F)cc2Cl)CC1	none
Cc1cc(OCC(=O)NC2CC(C)(C)NC(C)(C)C2)c2c(C)cc(=O)oc2c1	none
N#Cc1cc2cc3c(cc2nc1N1CCCCC1)OCCO3	none (no result: TMEM16A act)
CC(C)(C)c1ccc(C(=O)N/N=C/c2ccccn2)cc1	UBC13 inh 65 | Casp3 UBC13 ctr inactive | UBC13 conf 87
COC(=O)Cc1cc(=O)[nH]c(Nc2nc3ccccc3o2)n1	UBC13 inh 58 | Casp3 UBC13 ctr inactive | UBC13 conf 73
CCOC(=O)N1CCN(C(=O)c2ccc3c(c2)sc2nc(-c4ccccc4)cn23)CC1	none
COC(=O)c1nc(-c2ccccc2)oc1N1CCOCC1	none
Cc1noc(C)c1S(=O)(=O)N(C)C[C@H]1Oc2ccc(NC(=O)Cn3cnnn3)cc2C(=O)N([C@H](C)CO)C[C@@H]1C	none (no result: ANO1 block, FID counter)
Cc1ccc(NS(=O)(=O)c2c(C)nc3sccn3c2=O)c(C)c1	none
O=C(NCC(O)CN1CCOCC1)c1ccc([N+](=O)[O-])cc1 (configuration not stated)	none
COCCCn1c(O)c(/C=C2\N=C(C#N)C(=Nc3ccc(C)cc3)O2)sc1=S	none
CCOC(=O)c1c(C)[nH]c(C(=O)N/N=C\c2ccccc2O)c1C	none (no result: UBC13 inh, Apaf-1 inh)
C=CCNc1nc(C(=O)OC(C)C(=O)c2ccc(C)cc2)cs1 (configuration not stated)	none (no result: ANO1 block, FID counter)
CC(C)CCN1CCN(Cc2nc(-c3ccc(F)cc3)cs2)CC1CCO (configuration not stated)	none
C#CCOCCOCCOCCNc1nc(N2CCN(C(=O)CCCCCCCCCCNC(=O)[C@@H](CCSC)n3cc(CCO)nn3)CC2)nc(N2CCN(C(=O)CCCCCCCCCCNC(=O)[C@H]([C@@H](C)CC)n3cc(CCCCN=C(N)N)nn3)CC2)n1	UBC13 inh 125.0, TMEM16A act -23.4, Apaf-1 inh 64.2 (no result: FID counter) | Casp3 UBC13 ctr inactive | UBC13 conf 124.1
COc1ccccc1NC(=O)CSc1nc2ccccc2n1C(C)=O	UBC13 inh 46.1 | Casp3 UBC13 ctr inactive | UBC13 conf inactive
CCc1ccccc1N(C(=O)CCC(=O)Nc1cc(C)on1)C(C(=O)NC1CCCC1)c1ccco1 (configuration not stated)	none (no result: FID counter)
CN(C)c1ccc(NC(=O)c2ccc(Cn3cc([N+](=O)[O-])cn3)cc2)cc1	none
CCNc1c([N+](=O)[O-])ncn1C	none
COc1ccc([C@H]2CC(=O)C=C(c3ccc(C)c4ccccc34)C2)cc1	none (no result: ANO1 block, FID counter)
C#CCOCCOCCOCCNc1nc(N2CCN(C(=O)CCCCCCCCCCNC(=O)[C@@H](CCC(=O)O)n3cc(CCCCCN)nn3)CC2)nc(N2CCN(C(=O)CCCCCCCCCCNC(=O)[C@@H](CCC(=O)O)n3cc(CCCCCN)nn3)CC2)n1	UBC13 inh 45.4 (no result: FID counter) | Casp3 UBC13 ctr inactive | UBC13 conf inactive
Cc1ccc2oc(Nc3nc(-c4ccccc4)cc(=O)[nH]3)nc2c1	none (no result: ANO1 block, TMEM16A act)
Cc1cccc(NC(=S)N=Nc2c(O)[nH]c3ccccc23)c1	UBC13 inh 60 | Casp3 UBC13 ctr inactive | UBC13 conf 76
COCCNC(=S)N1CCN(Cc2cccc(OC)c2)CC1	none
COc1ccc(C[C@H]2CN3C(=NC[C@@H]3Cc3ccc(O)cc3)N2CCNC(=O)c2ccc(C)c(Br)c2)cc1	UBC13 inh 74 | Casp3 UBC13 ctr inactive | UBC13 conf 56
CC(=O)c1cccc(NC(=S)NNC(=O)c2ccc(C)c([N+](=O)[O-])c2)c1	none
CCOC(=O)Cc1cc(=O)[nH]c(Nc2nc3ccccc3o2)n1	UBC13 inh 82 | Casp3 UBC13 ctr 45 | UBC13 conf 93
CCc1ccc(Nc2n[n+](-c3ccccc3)c(-c3cc(OC)c(OC)cc3Br)s2)cc1	UBC13 inh 52.5 | Casp3 UBC13 ctr inactive | UBC13 conf inactive

Assay outcomes (PubChem)
